Only a sample is shown.
PGC1a Ac signal = raises PGC1a acetylation signal in U2OS cells. U2OS PGC1a acetylation AlphaScreen, overnight. activation, % at 15.6 µM. hit rate 0.21% among 350,000. AID 651723;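 active = every replicate reaching activation of at least 50%, whatever the mean replicate activation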;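 also: hits raise the AlphaScreen acetylation signal above neutral controls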
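System: flag-PGC1a/GCN5 U2OS cells / Input: 7000 cells/well / Compound: single test concentration per compound / Incubation: overnight compound treatment, 37 °C / Technique: AlphaScreen on lysates with anti-acetyl-lysine antibody, acceptor and donor beads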
Active calls of the source: *.

SMILES	PGC1a Ac signal
O=C1N(Cc2ccccc2)Cc2ccccc2[C@@H]2OC(c3ccc(OCCCO)cc3)=N[C@]12Cc1ccccc1	52.0*
CCN(CC)C(=O)[C@H]1CC(CC(=O)NCc2cccc(C(F)(F)F)c2)C(=O)N2CCc3c([nH]c4ccccc34)[C@]12C (stereo not given in full)	-54.1
CC(=O)NC(=S)Nc1ccc(NC(=O)COc2ccc(Cl)cc2Cl)cc1	76.3*
COc1cccc(-c2ccc(C3[C@@H]4CN(Cc5cccc(F)c5)C[C@H]3N4)cc2)c1 (stereo not given in full)	-97.5
S=c1nc[nH]c2c1cnn2Cc1ccccc1	-44.6
C=CC[C@@H](CC(=O)N[C@@H](CO)Cc1ccccc1)C(=O)N[C@@H](COC(=O)[C@@H](CC=C)CC(=O)OC(C)(C)C)Cc1c[nH]c2ccccc12	154.7*
Cc1noc(C)c1NC(=O)N(C)C[C@@H]1Oc2ccc(NS(=O)(=O)c3cn(C)cn3)cc2C(=O)N([C@@H](C)CO)C[C@@H]1C	-46.4
Cc1c(NC(=O)c2ccccc2NS(=O)(=O)c2ccc(Br)cc2)c(=O)n(-c2ccccc2)n1C	-42.1
O=C(N/N=C/c1ccc(O)c2ncccc12)c1cccc(Br)c1	-66.8
CCSc1nnc(NC(=O)CSC2=NCCS2)s1	-94.3
CCCc1nnc(NC(=O)CN2CCOCC2)s1	93.0*
CCOc1ccc(S(N)(=O)=O)cc1-c1nc2c(C(C)(C)C)nn(C)c2c(=O)[nH]1	-49.6
CCOC(=O)c1cn(-c2ccccc2)nc1-c1cccnc1	77.4*
C[C@@H]1CN([C@@H](C)CO)C(=O)CCCn2cc(nn2)CO[C@H]1CN(C)S(=O)(=O)c1ccccc1	-47.3
Cc1cc(-c2c(C)[nH]n(-c3ccc(Cl)cc3)c2=O)n(-c2ccccc2)n1	-42.3
Cc1ccc(OCC(=O)N2CC(C)OC(C)C2)c([N+](=O)[O-])n1 (stereo not given)	-42.8
Cc1cccc(NS(=O)(=O)c2ccc(NC(=O)CN(c3cc([N+](=O)[O-])ccc3C)S(C)(=O)=O)cc2)c1	377.6*
O=C1NC2(CCC3(CC2)OCCO3)NN1c1ccccc1	-51.0
CO[C@H]1CN(C)C(=O)c2ccc(NC(=O)C3CCOCC3)cc2OC[C@@H](C)N(C)C[C@@H]1C	-52.8
C#CC(CC)(CC)NC(=O)c1ccc(Br)s1	-45.6
C[C@H]1CN([C@@H](C)CO)S(=O)(=O)c2ccc(Br)cc2O[C@@H]1CN(C)S(=O)(=O)c1ccccc1F	64.4*
O=C(Cc1ccc(Cl)cc1)Nc1ncccn1	-44.7
Cc1cnc(NC(=O)c2nn(C)cc2[N+](=O)[O-])s1	130.8*
Cc1ccc(-c2nc(NC(=O)c3nn(C)cc3[N+](=O)[O-])sc2C)cc1	-95.7
Cc1cc(C)n(-c2ccc(Cl)c(C(=O)OCC(N)=O)n2)n1	-45.6
SMILES	PGC1a Ac signal
O=C(/C(=C/O)N=Nc1ccccc1)c1ccco1	-42.0
CCCCCC(=O)N1C[C@H](n2cc(-c3ccc(F)cc3)nn2)[C@@H](O)C[C@@H]1c1ccc(C)cc1	-66.6
CCS(=O)(=O)c1ccc2oc(Nc3ccccc3Br)nc2c1	-51.8
CN1[C@@H]2CC(OC(=O)[C@H](CO)c3ccccc3)C[C@H]1[C@@H]1O[C@@H]12 (stereo not given in full)	-57.5
CO[C@H]1CN(C)C(=O)c2cc(NS(C)(=O)=O)ccc2OC[C@@H](C)N(C(=O)CC2CC2)C[C@H]1C	-46.5
Cn1c(SC2=CS(=O)(=O)c3ccccc32)nc2ccccc21	259.8*
O=C(O)CCC(NC(=S)Nc1ccccc1)C(=O)O (stereo not given)	-73.1
COc1ccc(OCC(=O)NNC(=O)c2c(-c3ccccc3Cl)noc2C)cc1	-61.7
CC1=NN(C(=O)c2ccc(C)cc2)C(O)(C(F)(F)OC(F)(F)F)C1 (stereo not given)	54.9*
C#CCN(C[C@@H]1[C@@H](OC(=O)NC2CCCC2)[C@@H](OC(=O)NC2CCCC2)Cn2c(=O)ccc(=O)n21)S(=O)(=O)c1ccc(C)cc1	110.8*
CC(C)CC(NC(=O)c1ccc(Cl)cc1)C(=O)OCC(=O)c1ccc2c(c1)NC(=O)CO2 (stereo not given)	-56.7
CC(C)(C)NCCC(O)c1cc(C(F)(F)F)nc2c(C(F)(F)F)cccc12 (stereo not given)	70.0*
Cc1ccc(S(=O)(=O)NC2=NCCCCC2)cc1	-46.4
CCCNC(=O)N(C)C[C@H]1Oc2cc(C#CCC(C)C)ccc2S(=O)(=O)N([C@@H](C)CO)C[C@H]1C	-51.0
COc1ccc(NC(=O)CSC2CC(=O)N(c3ccc4c(c3)OCCO4)C2=O)cc1 (stereo not given)	54.8*
N#C/C(=C(/O)c1cc2ccccc2o1)c1nc2ccccc2s1	-43.8
O=C(Nc1c(F)cccc1F)c1ccc(-n2cncn2)nc1	53.5*
OC[C@H]1[C@H](c2ccc(C#CC3CCCC3)cc2)[C@@H]2CN(CCC(F)(F)F)CCCCN12	64.8*
O=C(C[C@H]1C=C[C@H](NC(=O)Nc2ccc(C(F)(F)F)cc2)[C@@H](CO)O1)NCc1ccccn1	-43.5
O=C(c1cccc(N2C(=O)C3C4C=CC(C4)C3C2=O)c1)N1CCCc2ccccc21 (stereo not given)	-42.1
COc1ccc(S(=O)(=O)N(C)C[C@@H]2Oc3cc(C#CC4CC4)ccc3S(=O)(=O)N([C@H](C)CO)C[C@@H]2C)cc1	56.4*
COc1ccc(OC)c(C(=O)/C=C/c2ccccc2C(F)(F)F)c1	-46.2
CN(Cc1c(F)cccc1Cl)c1nnnn1-c1ccccc1	-46.7
Cc1nnc2sc(-c3ccc(NC(=O)c4ccc(-c5ccc(Cl)cc5Cl)o4)cc3)nn12	98.2*
CCOC(=O)c1cnn(-c2ccccc2)c1-n1cccc1C(=O)C(=O)Nc1ccc(F)cc1	78.3*
SMILES	PGC1a Ac signal
COc1ccccc1C(=O)Nc1ccc2c(c1)C(=O)N(C)C[C@H](OC)[C@H](C)CN(CC1CC1)[C@@H](C)CO2	-52.1
O=C(O)Cn1cc(C(=O)C(F)(F)F)c2ccccc21	-45.2
c1ccc(-c2cc(-c3ccccc3)n3ncnc3n2)cc1	-44.8
COc1ccc(-c2ccc(/C=N/NC(=O)Cc3nnc(N)s3)o2)cc1Cl	-56.8
CC(C)(C)c1ccc2c(c1)OC(C(=O)N/N=C/c1ccc([N+](=O)[O-])o1)CO2 (stereo not given)	164.9*
Cc1cc(Sc2nnc(N)s2)c2ccccc2n1	59.0*
N#C/C(=C\C=C\c1ccccc1[N+](=O)[O-])C(=O)NCc1ccccc1	127.6*
C[C@@H]1CN([C@H](C)CO)C(=O)c2cccc(NC(=O)c3ccc(-c4nccs4)cc3)c2O[C@@H]1CN(C)Cc1ccc(C(=O)Nc2ccccc2N)cc1	-51.1
N#Cc1cc2c(=O)n3ccccc3nc2n(Cc2cccnc2)c1=O	-49.0
CC(=O)Nc1cc(OC(C)=O)c2nonc2c1OC(C)=O	-44.2
CCOC(=O)/C(=C\c1cccnc1)C(=O)c1cc(C(C)=O)c(Nc2ccccc2)s1	-83.8
CC(C)(O)C#Cc1ccc(C(=O)NC(CCCNC(N)=O)C(=O)O)s1 (stereo not given)	-81.8
CCCCOc1ccc(/C=C/C(=O)OCC(=O)c2c(N)n(C)c(=O)n(C)c2=O)cc1OCC	-46.8
CCN(C[C@@H]1N[C@@H](CO)[C@H]1c1ccc(-c2ccc(F)cc2)cc1)C(=O)CN(C)C	59.4*
C[C@H]1CN([C@@H](C)CO)C(=O)CCCn2cc(nn2)CO[C@H]1CN(C)S(=O)(=O)c1ccc(Cl)cc1	-49.3
C=CCSc1nc2ccccc2n1C(=O)/C=C/c1cc(OC)c(OC)c(OC)c1	527.1*

High-throughput results deposited in PubChem BioAssay by Broad Institute.
